Measurements reported in ChEMBL document CHEMBL1127623, “Synthesis and structure-activity relationships of the novel homopropargylamine antimycotics” (1994).
≈ marks a conversion by molar mass, not a printed value. Each block holds one compound with its values, some of them ahead of it.

Columns and labels:
Aspergillus fumigatus = assay: Tested in vitro for minimum inhibitory concentration against Aspergillus fumigatus; type: functional
In short: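 Tube dilution in Sabouraud's dextrose broth (pH 6.5). Compounds were dissolved in DMSO and serially diluted in medium. The inoculum was harvested by spatula from Kimmig agar cultures grown 21 days at 30 °C. Tubes were read after 72 h at 30 °C. MIC was the lowest concentration with no macroscopically detectable growth.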

Candida albicans [1] = assay: Tested in vitro for minimum inhibitory concentration against candida albicans 124; type: functional
In short: (§1)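 Yeast broth dilution in malt extract broth (pH 4.8) in glass tubes, with compounds in DMSO serially diluted in medium. Blastospores came from cultures shaken about 30 h at 37 °C in yeast nitrogen base. Growth was read after 48 h at 30 °C. MIC was the lowest concentration without macroscopically visible growth.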

Candida parapsilosis = assay: Tested in vitro for minimum inhibitory concentration against candida parapsilosis 39; type: functional; settings: Lodderomyces parapsilosis; in short: as §1
Microsporum canis = assay: Tested in vitro for minimum inhibitory concentration against microsporum canis; type: functional
In short: (§2)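 Serial dilutions were made from DMSO solutions into Sabouraud's dextrose broth (pH 6.5) in glass tubes. Inoculum was taken by spatula from Kimmig agar cultures grown 21 days at 30 °C. Incubation was 7 days at 30 °C. MIC was the lowest concentration at which growth was macroscopically undetectable.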

Sporothrix schenckii = assay: Tested in vitro for minimum inhibitory concentration against sporothrix schenck ii; type: functional; in short: as §2
Candida albicans [2] = assay: Tested in vitro for minimum inhibitory concentration against candida albicans 9; type: functional; in short: as §1
[3] = test system: Trichophyton mentagrophytes; assay: Tested in vitro for minimum inhibitory concentration against Trichophyton mentagrophytes

Structure (SMILES): CCN(Cc1cccc2ccccc12)C(=O)OCCC#CC(C)(C)C
- MIC (Aspergillus fumigatus): > 200 µg/mL
- MIC (Candida albicans [1]): > 200 µg/mL
- MIC (Candida parapsilosis): 25 µg/mL (≈ 74.1 µM)
- MIC (Microsporum canis): 100 µg/mL (≈ 296 µM)
- MIC (Sporothrix schenckii): > 200 µg/mL
- MIC (Candida albicans [2]): > 200 µg/mL
- MIC [3]: 100 µg/mL (≈ 296 µM)

Structure (SMILES): CN(CC#CC(C)(C)C)Cc1cccc2ccccc12
- MIC (Aspergillus fumigatus): > 200 µg/mL
- MIC (Candida albicans [1]): > 200 µg/mL
- MIC (Candida parapsilosis): > 200 µg/mL
- MIC (Microsporum canis): 25 µg/mL (≈ 94.2 µM)
- MIC (Sporothrix schenckii): > 200 µg/mL
- MIC (Candida albicans [2]): 200 µg/mL (≈ 754 µM)
- MIC [3]: 12.5 µg/mL (≈ 47.1 µM)

Structure (SMILES): CN(CC#CC(C)(C)C)CCc1cccc2ccccc12
- MIC (Aspergillus fumigatus): > 50 µg/mL
- MIC (Candida albicans [1]): 100 µg/mL (≈ 358 µM)
- MIC (Candida parapsilosis): 50 µg/mL (≈ 179 µM)
- MIC (Microsporum canis): 1.56 µg/mL (≈ 5.58 µM)
- MIC (Sporothrix schenckii): 6.25 µg/mL (≈ 22.4 µM)
- MIC (Candida albicans [2]): 50 µg/mL (≈ 179 µM)
- MIC [3]: 1.56 µg/mL (≈ 5.58 µM)

Structure (SMILES): CC(C#CC(C)(C)C)CN(C)Cc1cccc2ccccc12 (configuration not stated)
- MIC (Aspergillus fumigatus): > 200 µg/mL
- MIC (Candida albicans [1]): > 200 µg/mL
- MIC (Candida parapsilosis): 200 µg/mL (≈ 682 µM)
- MIC (Microsporum canis): 0.8 µg/mL (≈ 2.73 µM)
- MIC (Sporothrix schenckii): 12.5 µg/mL (≈ 42.6 µM)
- MIC (Candida albicans [2]): > 200 µg/mL
- MIC [3]: 0.8 µg/mL (≈ 2.73 µM)

Structure (SMILES): CN(CCCCC#CC(C)(C)C)Cc1cccc2ccccc12
- MIC (Aspergillus fumigatus): > 200 µg/mL
- MIC (Candida albicans [1]): > 200 µg/mL
- MIC (Candida parapsilosis): > 200 µg/mL
- MIC (Microsporum canis): 25 µg/mL (≈ 81.3 µM)
- MIC (Sporothrix schenckii): > 200 µg/mL
- MIC (Candida albicans [2]): 200 µg/mL (≈ 650 µM)
- MIC [3]: 12.5 µg/mL (≈ 40.7 µM)

Structure (SMILES): CN(C/C=C/C#CC(C)(C)C)Cc1cccc2ccccc12 [TERBINAFINE]
- MIC (Aspergillus fumigatus): 0.8 µg/mL (≈ 2.75 µM)
- MIC (Candida albicans [1]): 25 µg/mL (≈ 85.8 µM)
- MIC (Candida parapsilosis): 0.8 µg/mL (≈ 2.75 µM)
- MIC (Microsporum canis): 0.006 µg/mL (≈ 0.0206 µM)
- MIC (Sporothrix schenckii): 0.4 µg/mL (≈ 1.37 µM)
- MIC (Candida albicans [2]): 6.25 µg/mL (≈ 21.4 µM)
- MIC [3]: 0.003 µg/mL (≈ 0.0103 µM)

Structure (SMILES): CC(CC#CC(C)(C)C)N(C)Cc1cccc2ccccc12 (configuration not stated)
- MIC (Aspergillus fumigatus): > 200 µg/mL
- MIC (Candida albicans [1]): > 200 µg/mL
- MIC (Candida parapsilosis): 100 µg/mL (≈ 341 µM)
- MIC (Microsporum canis): 1.56 µg/mL (≈ 5.32 µM)
- MIC (Sporothrix schenckii): > 200 µg/mL
- MIC (Candida albicans [2]): 200 µg/mL (≈ 682 µM)
- MIC [3]: 1.56 µg/mL (≈ 5.32 µM)

The next lines start with the values.

- MIC (Aspergillus fumigatus): 50 µg/mL (≈ 172 µM)
- MIC (Candida albicans [1]): > 200 µg/mL
- MIC (Candida parapsilosis): 6.25 µg/mL (≈ 21.4 µM)
- MIC (Microsporum canis): 0.5 µg/mL (≈ 1.72 µM)
- MIC (Sporothrix schenckii): 1.56 µg/mL (≈ 5.35 µM)
- MIC (Candida albicans [2]): > 200 µg/mL
- MIC [3]: 0.05 µg/mL (≈ 0.172 µM)
Structure (SMILES): C=C(C#CC(C)(C)C)CN(C)Cc1cccc2ccccc12

- MIC (Aspergillus fumigatus): 0.2 µg/mL (≈ 0.682 µM)
- MIC (Candida albicans [1]): 200 µg/mL (≈ 682 µM)
- MIC (Candida parapsilosis): 3.13 µg/mL (≈ 10.7 µM)
- MIC (Microsporum canis): 0.02 µg/mL (≈ 0.0682 µM)
- MIC (Sporothrix schenckii): 12.5 µg/mL (≈ 42.6 µM)
- MIC (Candida albicans [2]): 50 µg/mL (≈ 170 µM)
- MIC [3]: 0.05 µg/mL (≈ 0.17 µM)
Structure (SMILES): CCN(CCC#CC(C)(C)C)Cc1cccc2ccccc12

- MIC (Aspergillus fumigatus): 50 µg/mL (≈ 170 µM)
- MIC (Candida albicans [1]): 200 µg/mL (≈ 682 µM)
- MIC (Candida parapsilosis): 100 µg/mL (≈ 341 µM)
- MIC (Microsporum canis): 3.13 µg/mL (≈ 10.7 µM)
- MIC (Sporothrix schenckii): 12.5 µg/mL (≈ 42.6 µM)
- MIC (Candida albicans [2]): 100 µg/mL (≈ 341 µM)
- MIC [3]: 0.8 µg/mL (≈ 2.73 µM)
Structure (SMILES): CN(CCC#CC(C)(C)C)CCc1cccc2ccccc12

- MIC (Aspergillus fumigatus): 0.05 µg/mL (≈ 0.163 µM)
- MIC (Candida albicans [1]): 25 µg/mL (≈ 81.3 µM)
- MIC (Candida parapsilosis): 0.4 µg/mL (≈ 1.3 µM)
- MIC (Microsporum canis): 0.003 µg/mL (≈ 0.00976 µM)
- MIC (Sporothrix schenckii): 1.56 µg/mL (≈ 5.07 µM)
- MIC (Candida albicans [2]): 12.5 µg/mL (≈ 40.7 µM)
- MIC [3]: 0.003 µg/mL (≈ 0.00976 µM)
Structure (SMILES): CCCC(C)(C)C#CCCN(C)Cc1cccc2ccccc12

- MIC (Aspergillus fumigatus): 1.56 µg/mL (≈ 5.86 µM)
- MIC (Candida albicans [1]): > 200 µg/mL
- MIC (Candida parapsilosis): > 200 µg/mL
- MIC (Microsporum canis): 0.4 µg/mL (≈ 1.5 µM)
- MIC (Sporothrix schenckii): > 200 µg/mL
- MIC (Candida albicans [2]): 200 µg/mL (≈ 751 µM)
- MIC [3]: 0.4 µg/mL (≈ 1.5 µM)
Structure (SMILES): CC(C)(C)C#CCCOCc1cccc2ccccc12

- MIC (Aspergillus fumigatus): 0.2 µg/mL (≈ 0.586 µM)
- MIC (Candida albicans [1]): 12.5 µg/mL (≈ 36.6 µM)
- MIC (Candida parapsilosis): 0.4 µg/mL (≈ 1.17 µM)
- MIC (Microsporum canis): 0.006 µg/mL (≈ 0.0176 µM)
- MIC (Sporothrix schenckii): 3.13 µg/mL (≈ 9.17 µM)
- MIC (Candida albicans [2]): 6.25 µg/mL (≈ 18.3 µM)
- MIC [3]: 0.01 µg/mL (≈ 0.0293 µM)
Structure (SMILES): CN(CCC#CC(C)(C)c1ccccc1)Cc1cccc2ccccc12

- MIC (Aspergillus fumigatus): 0.1 µg/mL (≈ 0.358 µM)
- MIC (Candida albicans [1]): 50 µg/mL (≈ 179 µM)
- MIC (Candida parapsilosis): 1.56 µg/mL (≈ 5.58 µM)
- MIC (Microsporum canis): 0.01 µg/mL (≈ 0.0358 µM)
- MIC (Sporothrix schenckii): 3.13 µg/mL (≈ 11.2 µM)
- MIC (Candida albicans [2]): 50 µg/mL (≈ 179 µM)
- MIC [3]: 0.006 µg/mL (≈ 0.0215 µM)
Structure (SMILES): CN(CCC#CC(C)(C)C)Cc1cccc2ccccc12

- MIC (Aspergillus fumigatus): 50 µg/mL (≈ 170 µM)
- MIC (Candida albicans [1]): 200 µg/mL (≈ 682 µM)
- MIC (Candida parapsilosis): 0.8 µg/mL (≈ 2.73 µM)
- MIC (Microsporum canis): 0.2 µg/mL (≈ 0.682 µM)
- MIC (Sporothrix schenckii): 1.56 µg/mL (≈ 5.32 µM)
- MIC (Candida albicans [2]): > 200 µg/mL
- MIC [3]: 0.05 µg/mL (≈ 0.17 µM)
Structure (SMILES): CN(CCCC#CC(C)(C)C)Cc1cccc2ccccc12

- MIC (Aspergillus fumigatus): 0.1 µg/mL (≈ 0.341 µM)
- MIC (Candida albicans [1]): 50 µg/mL (≈ 170 µM)
- MIC (Candida parapsilosis): 1.56 µg/mL (≈ 5.32 µM)
- MIC (Microsporum canis): 0.01 µg/mL (≈ 0.0341 µM)
- MIC (Sporothrix schenckii): 3.13 µg/mL (≈ 10.7 µM)
- MIC (Candida albicans [2]): 12.5 µg/mL (≈ 42.6 µM)
- MIC [3]: 0.006 µg/mL (≈ 0.0204 µM)
Structure (SMILES): CCC(C)(C)C#CCCN(C)Cc1cccc2ccccc12
